Measured values reported in ChEMBL document CHEMBL3286381 (J Med Chem, 2014).
pEC50, pKi: −log10 of the molar value. Activity calls are given as the source filed them. The rule behind the calls is not given here.

Key:
[1] = molecular target: T1, Alkaline phosphatase, tissue-nonspecific isozyme (Homo sapiens) (UniProt P05186); assay: Inhibition of TNAP (unknown origin) using ATP as substrate assessed as inorganic phosphate release at 100 uM after 15 mins relative to control
T1 sequence (whole entry): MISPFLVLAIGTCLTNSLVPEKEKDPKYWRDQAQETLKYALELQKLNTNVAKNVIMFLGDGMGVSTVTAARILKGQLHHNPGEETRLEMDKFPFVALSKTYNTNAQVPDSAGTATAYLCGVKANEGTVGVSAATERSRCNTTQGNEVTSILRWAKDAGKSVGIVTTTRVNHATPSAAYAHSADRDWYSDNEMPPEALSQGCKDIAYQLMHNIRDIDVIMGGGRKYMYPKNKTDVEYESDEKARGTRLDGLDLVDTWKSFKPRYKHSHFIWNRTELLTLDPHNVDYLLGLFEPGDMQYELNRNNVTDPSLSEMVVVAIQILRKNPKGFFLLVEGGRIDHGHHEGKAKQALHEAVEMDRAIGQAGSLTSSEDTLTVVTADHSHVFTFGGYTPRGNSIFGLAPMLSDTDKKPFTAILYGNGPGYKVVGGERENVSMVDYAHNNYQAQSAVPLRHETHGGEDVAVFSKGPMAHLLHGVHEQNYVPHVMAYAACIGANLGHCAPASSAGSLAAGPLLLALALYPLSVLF

[2] = molecular target: P2Y purinoceptor 2 (Homo sapiens) (UniProt P41231); assay: Agonist activity at human P2Y2 receptor expressed in human 1321N1 cells assessed as increase of intracellular calcium level at 100 uM after 30 mins using fura-2 AM by fluorescence assay; type: functional, cell-based
[3] = molecular target: T2, Ectonucleotide pyrophosphatase/phosphodiesterase family member 1 (Homo sapiens) (UniProt P22413); assay: Inhibition of human NPP1 using pNP-TMP as substrate at 100 uM after 20 mins by reversed-phase HPLC analysis
T2 sequence (whole entry): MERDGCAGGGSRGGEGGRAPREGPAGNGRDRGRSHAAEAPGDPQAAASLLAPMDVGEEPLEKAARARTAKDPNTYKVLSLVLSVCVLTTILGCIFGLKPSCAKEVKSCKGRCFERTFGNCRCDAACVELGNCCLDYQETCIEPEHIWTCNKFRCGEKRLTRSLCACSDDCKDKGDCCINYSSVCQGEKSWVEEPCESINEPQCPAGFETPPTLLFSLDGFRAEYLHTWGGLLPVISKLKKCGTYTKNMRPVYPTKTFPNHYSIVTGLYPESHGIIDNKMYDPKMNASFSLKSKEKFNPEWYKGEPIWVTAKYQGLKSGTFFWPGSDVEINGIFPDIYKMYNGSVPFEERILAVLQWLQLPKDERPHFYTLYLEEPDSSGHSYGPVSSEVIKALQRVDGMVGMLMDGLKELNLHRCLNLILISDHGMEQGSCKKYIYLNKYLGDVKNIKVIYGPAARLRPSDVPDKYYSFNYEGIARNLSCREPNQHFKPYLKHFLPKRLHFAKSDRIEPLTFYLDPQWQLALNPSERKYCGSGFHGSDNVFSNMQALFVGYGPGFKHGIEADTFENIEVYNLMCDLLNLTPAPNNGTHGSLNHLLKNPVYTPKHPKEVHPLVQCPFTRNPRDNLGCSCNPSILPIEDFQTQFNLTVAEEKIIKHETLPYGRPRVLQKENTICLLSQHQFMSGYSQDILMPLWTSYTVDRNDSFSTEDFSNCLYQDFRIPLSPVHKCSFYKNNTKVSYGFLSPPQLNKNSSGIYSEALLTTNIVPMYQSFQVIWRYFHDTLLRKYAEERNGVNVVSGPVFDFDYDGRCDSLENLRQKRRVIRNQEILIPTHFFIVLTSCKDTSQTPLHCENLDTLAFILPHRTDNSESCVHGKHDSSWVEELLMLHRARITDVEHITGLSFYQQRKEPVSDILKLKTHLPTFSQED

[4] = molecular target: P2Y purinoceptor 2 (Homo sapiens) (UniProt P41231); assay: Antagonist activity at human P2Y2 receptor expressed in human 1321N1 cells assessed as effect on UTP-induced effect; type: cell-based
P2Y purinoceptor 11 = molecular target: T3, P2Y purinoceptor 11 (Homo sapiens, UniProt Q96G91); assay: Agonist activity at human P2Y11 receptor expressed in human 1321N1 cells assessed as increase of intracellular calcium level after 30 mins using fura-2 AM by fluorescence assay; type: functional, cell-based
T3 sequence (Q96G91 whole entry): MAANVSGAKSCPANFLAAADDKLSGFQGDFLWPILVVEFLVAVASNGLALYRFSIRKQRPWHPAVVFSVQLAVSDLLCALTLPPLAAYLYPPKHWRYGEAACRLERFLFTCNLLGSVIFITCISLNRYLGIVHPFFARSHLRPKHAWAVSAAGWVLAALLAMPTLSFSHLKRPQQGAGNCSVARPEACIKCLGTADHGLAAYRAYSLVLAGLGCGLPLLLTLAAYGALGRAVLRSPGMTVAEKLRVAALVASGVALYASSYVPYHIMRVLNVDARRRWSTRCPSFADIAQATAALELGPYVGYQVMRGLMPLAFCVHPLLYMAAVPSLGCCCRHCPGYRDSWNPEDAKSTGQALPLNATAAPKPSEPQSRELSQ

[5] = molecular target: T4, P2Y purinoceptor 11 (Homo sapiens) (UniProt Q96G91); assay: Agonist activity at human P2Y11 receptor expressed in human 1321N1 cells assessed as increase of intracellular calcium level up to 10 uM after 30 mins using fura-2 AM by fluorescence assay; type: functional, cell-based
T4 sequence (whole entry): T3 sequence (Q96G91 whole entry)

[6] = molecular target: T5, Ectonucleotide pyrophosphatase/phosphodiesterase family member 1 (Homo sapiens, UniProt P22413); assay: Mixed type inhibition of human NPP1 using pNP-TMP as substrate assessed as dissociation constant for enzyme-inhibitor-substrate complex after 20 mins by Dixon and Cornish-Bowden method
T5 sequence (P22413 whole entry): T2 sequence (whole entry)
Procedure, shortened: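 Human NPP1 (COS-7 lysate) is tested with pNP-TMP hydrolysis at 37 °C in pH 8.5 Tris buffer, reading p-nitrophenol at […]. Substrate is 25, 50 and 100 μM, and inhibitor is 0, 25, 50 and 100 μM. Inhibition type, Ki and Ki′ (EIS complex dissociation constant) come from Dixon and Cornish–Bowden plots of three independent experiments.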

Sequence of P2Y purinoceptor 2 (Homo sapiens) (P41231 whole entry): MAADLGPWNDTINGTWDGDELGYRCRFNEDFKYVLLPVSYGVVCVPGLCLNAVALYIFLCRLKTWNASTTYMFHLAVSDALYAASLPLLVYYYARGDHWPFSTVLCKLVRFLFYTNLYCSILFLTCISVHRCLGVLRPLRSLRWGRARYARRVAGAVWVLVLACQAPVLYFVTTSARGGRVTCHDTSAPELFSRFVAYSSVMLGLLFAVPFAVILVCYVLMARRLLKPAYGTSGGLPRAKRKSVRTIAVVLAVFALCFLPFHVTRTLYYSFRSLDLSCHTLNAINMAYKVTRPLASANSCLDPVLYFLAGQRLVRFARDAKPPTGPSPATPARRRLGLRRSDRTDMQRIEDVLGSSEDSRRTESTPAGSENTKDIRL

SMILES	inhibition [1]	Activity [2]	inhibition [3]	inhibition [4]	pEC50 (P2Y purinoceptor 11)	Activity [5]	pKi [6]
Nc1ncnc2c1ncn2[C@@H]1O[C@H](CO[P@](O)(=S)OP(=O)(O)C(Cl)(Cl)P(=O)(O)O)[C@@H](O)[C@H]1O	17%	inactive	> 90%	inactive			
Nc1ncnc2c1ncn2[C@@H]1O[C@H](CO[P@@](O)(=S)OP(=O)(O)C(Cl)(Cl)P(=O)(O)O)[C@@H](O)[C@H]1O			> 90%				
Nc1ncnc2c1ncn2[C@@H]1O[C@H](CO[P@@](O)(=S)OP(=O)(O)CP(=O)(O)O)[C@@H](O)[C@H]1O			> 90%		6.05		
Nc1ncnc2c1ncn2[C@@H]1O[C@H](CO[P@](O)(=S)OP(=O)(O)CP(=O)(O)O)[C@@H](O)[C@H]1O			> 90%			inactive	5.35
Nc1ncnc2c1ncn2[C@@H]1O[C@H](COP(=O)(O)CP(=O)(O)OP(O)(O)=S)[C@@H](O)[C@H]1O	8%	inactive	> 90%	inactive			
